Screening results deposited in PubChem BioAssay by several laboratories.
Sampled rows, rich in hits. Any-hit rate of the full collection: about 4.9%.
NF-kB neuron act: raises NF-kB expression in human neuronal cells; hit rate 1.6% among 190,000; NF-kB reporter expression; stronger effect = higher value; fold change at 12.5 µM; in the data active = fold change above about 3.3
STAT3 blocker: inhibitors of IL-6 induced STAT3 signaling; U3A cells, IL-6 STAT3-luciferase reporter, luminescence; host cell line lacks STAT1; inhibition, % at 5.5 µM; hit rate 0.89% among 190,000;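 active = inhibition above the mean inhibition across all screened compounds plus 3 SD, cut at about 44% in these data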;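 note: 0% = DMSO only wells and 100% = 100 µM nifuroxazide control wells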
STAT3 act: STAT3 signaling activation | activation (% of control), % at 5.6 µM | hit rate 0.91% among 190,000 | U3A cells, IL-6 STAT3-luciferase reporter, luminescence; 100% = signal with IL-6 EC80 alone;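 active = activation above the screen-wide mean of compound activation plus 3 SD, cut at about 130% in these data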;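 note: 0% = background luminescence of wells with medium and substrate only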
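Assay system – human STAT1-deficient U3A cells with stable STAT3-luciferase reporter · Also added – IL-6 (33 ng/mL) · Schedule – compound 1 h, then IL-6 6 h at 37 °C · Technique – reporter luminescence signal · Evaluation – % activation versus median of IL-6-stimulated wells · Benchmarks – IL-6-only wells as 100% reference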
STAT1 inh: reduces IFN-gamma driven STAT1 reporter signal; NIH 3T3 STAT1-luciferase reporter, luminescence; inhibition, % at 5.5 µM; hit rate 0.35% among 200,000; AID 920;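 active = inhibition above a set limit, the mean inhibition across all tested compounds plus 3 SD, cut at about 34% in these data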;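 note: 0% = IFN-gamma with DMSO and 100% = IFN-gamma with 300 µM nifuroxazide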
STAT1 act: STAT1 signaling activation | NIH 3T3 STAT1-luciferase reporter, IFN-gamma, luminescence; 100% = IFN-gamma alone, no compound | activation (% of control), % at 5.5 µM | hit rate 2.6% among 200,000;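 active = activation above the screen-wide mean activation plus 3 SD, cut at about 130% in these data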;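 note: raw ratio to IFN-gamma control signal so 100% means no change and 0% no light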
APP 5'UTR act: activates APP 5'UTR luciferase reporter; SH-SY5Y APP 5'UTR luciferase reporter, luminescence; zero percent = DMSO vehicle wells; activation, % at 2 µM; hit rate 1% among 190,000; AID 1276;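 active = activation above a set limit, based on mean plus 3 SD of controls, cut at about 140% in these data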
Active calls of the source: *; . = not tested or not shown.

SMILES | NF-kB neuron act | STAT3 blocker | STAT3 act | STAT1 inh | STAT1 act | APP 5'UTR act
O=c1c(-c2ccc3c(c2)OCCO3)coc2cc(OC3OC(CO)C(O)C(O)C3O)ccc12 (configuration not stated) | . | . | . | . | . | 158.9*
COc1ccc(OC)c2sc(N3CCc4ccccc4C3)nc12 | 1.3 | 20.5 | 86.1 | -0.1 | 100.0 | 4.3
COc1ccc(NC(=O)CSC2=NCCN2)cc1 | 1.36 | -3.1 | 108.0 | -25.4 | 120.6 | -6.1
CN(C)/C=C/C(=O)c1ncc(C(F)(F)F)cc1Cl | 0.99 | -4.3 | 108.0 | -6.0 | 105.6 | 0.9
c1ccc2sc(SCc3ccc(-c4nnco4)cc3)nc2c1 | 4.24* | 26.8 | 81.8 | -21.2 | 119.3 | 120.8
O=C1CCCC/C1=C/Nc1ccc2c(c1)OCO2 | 2.22 | 7.9 | 96.7 | -43.9 | 140.7* | 66.9
O=C(Nc1ccccc1C(=O)NCc1ccccc1)c1ccccc1Br | 0.78 | -0.4 | 103.1 | -0.1 | 100.1 | 20.4
O=C(Cn1nc([N+](=O)[O-])nc1Br)NC(c1ccccc1)c1ccccc1 | 1.31 | -4.4 | 99.4 | 5.3 | 95.1 | 4.2
Clc1ncccc1-c1nnn(-c2ccccc2)n1 | 6.53* | . | . | -34.2 | 133.5* | 131.9
Cc1nn(Cc2c(F)c(F)c(F)c(F)c2F)c(C)c1NC(=O)c1cccc(COc2ccc(Cl)cc2)c1 | 1.9 | -3.2 | 109.4 | -8.4 | 107.6 | 50.5
Cc1ccc(NC(=O)CN(C)C(=O)c2ccc(C(F)(F)F)cc2)cc1 | 0.95 | 28.1 | 81.2 | 0.4 | 99.6 | 3.3
CCCCOc1ccc(-c2cc(C(=O)NNC(=S)NCC)c3ccccc3n2)cc1 | 4.11* | 87.4* | 27.6 | 59.5* | 45.4 | 153.5*
Cc1ccc(/C=N/N2CCN(c3ccccn3)CC2)cc1 | 2.18 | 8.7 | 93.3 | -44.0 | 142.0* | -1.5
O=[N+]([O-])c1ccc(C2(O)CN(c3ccccc3)C3=[N+]2CCS3)cc1 (configuration not stated) | 0.9 | -2.6 | 103.4 | -7.6 | 104.6 | 4.6
Cc1ccc(CNc2nc3ccccc3s2)s1 | 4.21* | 75.0* | 39.8 | 50.5* | 53.1 | 182.3*
COc1cccc(-c2noc(-c3ccc(Br)o3)n2)c1 | 3.6* | 8.8 | 94.5 | -41.6 | 136.3* | 95.0
O=S(=O)(c1ccc(Cl)cc1)N1CCC(O)(CN2CCN(Cc3ccccc3)CC2)CC1 | 1.4 | 7.1 | 95.9 | 0.6 | 99.3 | -16.5
CN(C)/C=C1\C(=O)Nc2ccccc21 | 1.14 | -31.8 | 134.7* | 5.6 | 94.8 | .
CC(=Nc1cccc(O)c1)c1sc2ccccc2c1O | 10.2* | -22.6 | 119.0 | -14.5 | 112.1 | 161.2*
COCC(=O)Nc1ccc(OCc2ccccc2)cc1 | 1.74 | 0.6 | 101.5 | -34.5 | 130.8* | 22.4
c1ccc(Cn2ccc(-c3cnc(-c4ccccc4)s3)n2)cc1 | 6.77* | 22.8 | 85.7 | -45.1 | 141.7* | 124.7
O=C(CCCN1CCOCC1)c1ccc2c(c1)OCCO2 | 1.45 | -19.7 | 119.3 | -45.9 | 142.1* | 100.7
N/C(=N\OC(=O)/C=C/c1ccccc1)c1ccccc1 | 5.86* | -2.5 | 102.3 | -41.1 | 137.7* | 136.4*
CCSc1nnc(NC(=O)c2ccc3ccccc3n2)s1 | 3.02 | -24.6 | 125.3 | -45.3 | 141.5* | 102.7
COc1cccc(C(=O)Nc2ccc(F)cc2F)c1 | 1.94 | 16.7 | 89.5 | -23.4 | 121.7 | 31.9
SMILES | NF-kB neuron act | STAT3 blocker | STAT3 act | STAT1 inh | STAT1 act | APP 5'UTR act
Cc1cc(C)c2c(=O)[nH]c(SCC(=O)c3ccc(C)c(C)c3)nc2n1 | 1.53 | 7.9 | 97.5 | 3.7 | 98.1 | 15.6
O=C(CCS(=O)(=O)c1cccs1)NC1CCCCCC1 | 1.9 | -9.4 | 110.0 | -33.6 | 130.4* | 16.2
[O-]/C(=C(\C(=S)Nc1cccc2ccccc12)[n+]1ccccc1)c1ccc2c(c1)OCCO2 | 0.57 | -30.9 | 133.9* | 4.1 | 96.2 | 0.1
O=C(Nc1ccccn1)c1cc2ccccc2o1 | 3.17 | 89.4* | 26.4 | 53.4* | 59.3 | 85.9
COC(=O)c1ccc(COc2ccc(/C=N/N3CCN(C)CC3)cc2)cc1 | 1.68 | -17.2 | 113.5 | -38.3 | 135.9* | 54.9
CCC(=O)Nc1ccc(NC(=O)c2ccccn2)cn1 | 0.63 | 16.2 | 90.1 | -30.1 | 129.8* | 84.8
Cc1ccc(OC(=O)Nc2ccccc2)cc1 | 0.98 | 7.7 | 95.3 | -51.4 | 144.0* | 27.3
CCCOc1ccc(N2CC(C(=O)NC(C)C)CC2=O)cc1 (configuration not stated) | 1.2 | -2.2 | 104.5 | -6.2 | 105.6 | -4.6
COc1ccc(C(C#N)N2N=C(c3ccccc3)CC2c2ccccc2)cc1OC (configuration not stated) | 1.81 | 12.3 | 91.7 | -13.7 | 112.3 | 54.9
CCOC(=O)COc1ccc2c3c(c(=O)oc2c1C)CCC3 | 4.78* | 32.9 | 74.8 | 8.8 | 91.9 | 5.5
Nc1ccc2oc(-c3cccs3)nc2c1 | 2.35 | 15.0 | 89.0 | -53.5 | 149.0* | 85.3
O=[N+]([O-])c1ccc2nc(-c3ccc(Cl)cc3)n(OCc3ccccc3)c2c1 | 4.45* | 11.1 | 95.8 | -32.2 | 129.4* | .
Cc1nc(C(C)NC(=O)CCc2nnc(CCCc3ccccc3)o2)c(C)s1 (configuration not stated) | 3.23 | -3.0 | 107.8 | -52.1 | 148.8* | 37.9
COCCNC(=O)C(c1ccc(C)o1)N(C(=O)Cn1nnc2ccccc21)c1ccccc1 (configuration not stated) | 1.03 | 6.5 | 97.3 | -9.2 | 106.5 | -18.6
COc1ccc(Nc2cc(C)nc3ncnn23)c(OC)c1 | 1.15 | -1.4 | 108.7 | -4.7 | 104.3 | 3.6
CCc1ccc2c(c1)C1(NN=C(c3ccc(C)cc3)S1)C(=O)N2 (configuration not stated) | 0.87 | 10.9 | 92.0 | -10.8 | 102.1 | 46.2
CC(/C=N/NC(=O)Cc1cccs1)=C\c1ccccc1 | 1.86 | -16.9 | 115.2 | -25.9 | 123.6 | 76.7
CCCCn1nnnc1NCc1ccc(N(CC)CC)cc1 | 0.84 | -8.5 | 104.4 | 1.1 | 99.0 | 5.9
Cc1ccc(NC(=O)CN(C)C(=O)COc2cccc3cccnc23)cc1 | 1.23 | -8.8 | 108.4 | -0.9 | 100.4 | -4.0
CC(OC(=O)c1ccncc1)C(=O)NC1CCCC1 (configuration not stated) | 1.2 | 2.4 | 107.8 | -9.1 | 106.6 | -5.5
N#C/C(=C\c1ccc(OCc2ccc(C(=O)O)cc2)cc1)C(=O)N1CCOCC1 | 7.01* | 89.1* | 24.1 | 69.2* | 38.4 | -55.8
COC(=O)c1sccc1NC(=O)c1cccc(OC)c1 | 1.05 | -40.2 | 134.9* | 1.2 | 98.8 | -11.5
COCCn1c(SCC(=O)Nc2ccc(Cl)cn2)nnc1-c1ccncc1 | 1.25 | 5.1 | 97.7 | -1.2 | 99.6 | 10.6
Cc1ccc(OCCSc2nc(N)cc(N)n2)cc1 | 2.53 | 7.8 | 100.7 | -43.4 | 137.5* | 74.3
COc1ccc(S(=O)(=O)N2CC(O)C[C@H]2C(=O)OCC(=O)N2CCCCCC2)cc1 (some centres not stated) | 1.1 | -13.5 | 111.8 | -45.8 | 139.0* | 13.3
Cc1ccc(C(=O)Cn2ncsc2=N)cc1 | 2.18 | -6.9 | 110.3 | -33.3 | 130.4* | 17.1
Cc1cc(C(=O)CSc2nc3ccccc3o2)c(C)n1C1CC1 | 2.25 | 17.4 | 89.2 | -39.5 | 136.2* | 99.4
